Assay results: ChEMBL document CHEMBL3585281, “Antibacterial Labdane Diterpenoids from Vitex vestita” (2015)

What was measured:
Assay type in all cases: functional
Bacillus cereus [1] = experiment: Antibacterial activity against Bacillus cereus CIP 6624 after 18 hrs by agar dilution method; settings: CIP 6624, 18 h
Procedure, shortened: (§1)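 Agar-dilution MIC against Gram-positive strains. Compounds in DMSO, geometric dilutions giving final 100−0.75 mg/L in Mueller Hinton agar. Strains grown 18 h at 37 °C in trypticase soy broth, diluted in sterile water, spotted by Steers inoculator (about 1000 UFC/spot). Plates incubated 18 h at 37 °C; DMSO blank; ofloxacin positive control. MIC = lowest concentration with no visible growth.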

Bacillus cereus [2] = experiment: Antibacterial activity against Bacillus cereus N190 after 18 hrs by agar dilution method; settings: N190, 18 h; procedure, shortened: as §1
Bacillus cereus [3] = experiment: Antibacterial activity against Bacillus cereus N258 after 18 hrs by agar dilution method; settings: N258, 18 h; procedure, shortened: as §1
Bacillus cereus [4] = experiment: Antibacterial activity against Bacillus cereus N349 after 18 hrs by agar dilution method; settings: N349, 18 h; procedure, shortened: as §1
Bacillus spizizenii = experiment: Antibacterial activity against Bacillus subtilis ATCC 6633 after 18 hrs by agar dilution method; settings: ATCC 6633, 18 h; procedure, shortened: as §1
Corynebacterium striatum = experiment: Antibacterial activity against Corynebacterium striatum N840 after 18 hrs by agar dilution method; settings: N840, 18 h; procedure, shortened: as §1
Enterococcus avium = experiment: Antibacterial activity against Enterococcus avium CIP 104053 after 18 hrs by agar dilution method; settings: CIP 104053, 18 h; procedure, shortened: as §1
[5] = test system: Enterococcus casseliflavus; experiment: Antibacterial activity against Enterococcus casseliflavus N487 after 18 hrs by agar dilution method; settings: N487, 18 h; procedure, shortened: as §1
[6] = test system: Enterococcus casseliflavus; experiment: Antibacterial activity against Enterococcus casseliflavus CIP 103018 after 18 hrs by agar dilution method; settings: CIP 103018, 18 h; procedure, shortened: as §1
Enterococcus durans = experiment: Antibacterial activity against Enterococcus durans CIP 104999 after 18 hrs by agar dilution method; settings: CIP 104999, 18 h; procedure, shortened: as §1
Enterococcus faecalis [7] = experiment: Antibacterial activity against Enterococcus faecalis CIP 103214 after 18 hrs by agar dilution method; settings: CIP 103214, 18 h; procedure, shortened: as §1
Enterococcus faecalis [8] = experiment: Antibacterial activity against Enterococcus faecalis CIP 104676 after 18 hrs by agar dilution method; settings: CIP 104676, 18 h; procedure, shortened: as §1
Enterococcus faecalis [9] = experiment: Antibacterial activity against Enterococcus faecalis N491 after 18 hrs by agar dilution method; settings: N491, 18 h; procedure, shortened: as §1
Enterococcus faecalis [10] = experiment: Antibacterial activity against Enterococcus faecalis N518 after 18 hrs by agar dilution method; settings: N518, 18 h; procedure, shortened: as §1
Enterococcus faecalis [11] = experiment: Antibacterial activity against Enterococcus faecalis N520 after 18 hrs by agar dilution method; settings: N520, 18 h; procedure, shortened: as §1
Enterococcus faecium [12] = experiment: Antibacterial activity against Enterococcus faecium CIP 103014 after 18 hrs by agar dilution method; settings: CIP 103014, 18 h; procedure, shortened: as §1
Enterococcus faecium [13] = experiment: Antibacterial activity against Enterococcus faecium CIP 107387 after 18 hrs by agar dilution method; settings: CIP 107387, 18 h; procedure, shortened: as §1
Enterococcus faecium [14] = experiment: Antibacterial activity against Enterococcus faecium N490 after 18 hrs by agar dilution method; settings: N490, 18 h; procedure, shortened: as §1
Enterococcus faecium [15] = experiment: Antibacterial activity against Enterococcus faecium N507 after 18 hrs by agar dilution method; settings: N507, 18 h; procedure, shortened: as §1
Enterococcus faecium [16] = experiment: Antibacterial activity against Enterococcus faecium N733 after 18 hrs by agar dilution method; settings: N733, 18 h; procedure, shortened: as §1
Enterococcus faecium [17] = experiment: Antibacterial activity against Enterococcus faecium N823 after 18 hrs by agar dilution method; settings: N823, 18 h; procedure, shortened: as §1
Enterococcus gallinarum [18] = experiment: Antibacterial activity against Enterococcus gallinarum CIP 105985 after 18 hrs by agar dilution method; settings: CIP 105985, 18 h; procedure, shortened: as §1
Enterococcus gallinarum [19] = experiment: Antibacterial activity against Enterococcus gallinarum N489 after 18 hrs by agar dilution method; settings: N489, 18 h; procedure, shortened: as §1
Enterococcus gallinarum [20] = experiment: Antibacterial activity against Enterococcus gallinarum N492 after 18 hrs by agar dilution method; settings: N492, 18 h; procedure, shortened: as §1
Enterococcus hirae = experiment: Antibacterial activity against Enterococcus hirae CIP 5855 after 18 hrs by agar dilution method; settings: CIP 5855, 18 h; procedure, shortened: as §1
Listeria innocua = experiment: Antibacterial activity against Listeria innocua E044 after 18 hrs by agar dilution method; settings: E044, 18 h; procedure, shortened: as §1
Listeria monocytogenes [21] = experiment: Antibacterial activity against Listeria monocytogenes CIP 103575 after 18 hrs by agar dilution method; settings: CIP 103575, 18 h; procedure, shortened: as §1
Listeria monocytogenes [22] = experiment: Antibacterial activity against Listeria monocytogenes N783 after 18 hrs by agar dilution method; settings: N783, 18 h; procedure, shortened: as §1
Listeria monocytogenes [23] = experiment: Antibacterial activity against Listeria monocytogenes N836 after 18 hrs by agar dilution method; settings: N836, 18 h; procedure, shortened: as §1
Listeria monocytogenes [24] = experiment: Antibacterial activity against Listeria monocytogenes N851 after 18 hrs by agar dilution method; settings: N851, 18 h; procedure, shortened: as §1
Staphylococcus aureus [25] = experiment: Antibacterial activity against Staphylococcus aureus ATCC 25923 after 18 hrs by agar dilution method; settings: ATCC 25923, 18 h; procedure, shortened: as §1
Staphylococcus aureus [26] = experiment: Antibacterial activity against Staphylococcus aureus ATCC 9144 oxford after 18 hrs by agar dilution method; procedure, shortened: as §1
Staphylococcus aureus [27] = experiment: Antibacterial activity against Staphylococcus aureus CIP 483 after 18 hrs by agar dilution method; settings: CIP 483, 18 h; procedure, shortened: as §1
Staphylococcus aureus [28] = experiment: Antibacterial activity against Staphylococcus aureus CIP 53154 after 18 hrs by agar dilution method; settings: CIP 53154, 18 h; procedure, shortened: as §1
Staphylococcus aureus [29] = experiment: Antibacterial activity against Staphylococcus aureus CIP 53156 after 18 hrs by agar dilution method; settings: CIP 53156, 18 h; procedure, shortened: as §1
Staphylococcus aureus [30] = experiment: Antibacterial activity against Staphylococcus aureus CIP 5710 after 18 hrs by agar dilution method; settings: CIP 5710, 18 h; procedure, shortened: as §1
Staphylococcus aureus [31] = experiment: Antibacterial activity against Staphylococcus aureus CIP 7625 after 18 hrs by agar dilution method; settings: CIP 7625, 18 h; procedure, shortened: as §1
Staphylococcus aureus [32] = experiment: Antibacterial activity against Staphylococcus aureus CRBIP 2121 after 18 hrs by agar dilution method; settings: CRBIP 2121, 18 h; procedure, shortened: as §1
[33] = test system: Staphylococcus epidermidis; experiment: Antibacterial activity against Staphylococcus epidermidis CIP 53124 after 18 hrs by agar dilution method; settings: CIP 53124, 18 h; procedure, shortened: as §1
[34] = test system: Staphylococcus haemolyticus; experiment: Antibacterial activity against Staphylococcus haemolyticus CIP 8156 after 18 hrs by agar dilution method; settings: CIP 8156, 18 h; procedure, shortened: as §1
[35] = test system: Staphylococcus intermedius; experiment: Antibacterial activity against Staphylococcus intermedius N987 after 18 hrs by agar dilution method; settings: N987, 18 h; procedure, shortened: as §1
[36] = test system: Staphylococcus lugdunensis; experiment: Antibacterial activity against Staphylococcus lugdunensis ATCC 43809 after 18 hrs by agar dilution method; settings: ATCC 43809, 18 h; procedure, shortened: as §1
[37] = test system: Staphylococcus saprophyticus; experiment: Antibacterial activity against Staphylococcus saprophyticus CIP 76125 after 18 hrs by agar dilution method; settings: CIP 76125, 18 h; procedure, shortened: as §1
[38] = test system: Staphylococcus saprophyticus; experiment: Antibacterial activity against Staphylococcus saprophyticus E260 after 18 hrs by agar dilution method; settings: E260, 18 h; procedure, shortened: as §1
Mammaliicoccus sciuri = experiment: Antibacterial activity against Staphylococcus sciuri N993 after 18 hrs by agar dilution method; settings: N993, 18 h; procedure, shortened: as §1
Streptococcus agalactiae = experiment: Antibacterial activity against Streptococcus agalactiae CIP 103227 after 18 hrs by agar dilution method; settings: ATCC 13813, 18 h; procedure, shortened: as §1
MRC5 [39] = experiment: Cytotoxicity against human MRC5 cells assessed as growth inhibition at 10^-5 M after 72 hrs by MTS assay relative to control; settings: MRC5, 72 h, read-out: GI
Procedure, shortened: (§2)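 Cells from ATCC; HCT-116 grown in RPMI 1640 and MRC5 in DMEM, each with 10% FCS and 1% glutamine, 37 °C, 5% CO2. Seeded at 2.5 × 10^3 cells/well, cultured 24 h, then exposed to compounds at 1 and 10 μM final for 72 h. MTS read-out, absorbance 490 nm; percent index from treated/control OD490 × 100, three experiments.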

MRC5 [40] = experiment: Cytotoxicity against human MRC5 cells assessed as growth inhibition at 10^-6 M after 72 hrs by MTS assay relative to control; settings: MRC5, 72 h, read-out: GI; procedure, shortened: as §2
HCT-116 [41] = experiment: Cytotoxicity against human HCT116 cells assessed as growth inhibition at 10^-5 M after 72 hrs by MTS assay relative to control; settings: HCT-116, 72 h, read-out: GI; procedure, shortened: as §2
HCT-116 [42] = experiment: Cytotoxicity against human HCT116 cells assessed as growth inhibition at 10^-6 M after 72 hrs by MTS assay relative to control; settings: HCT-116, 72 h, read-out: GI; procedure, shortened: as §2

C=C(CC(=O)O)C(=O)C[C@H]1C(=C)CC[C@H]2C(C)(C)CCC[C@]12C
22%: inhibition of growth at 1 µM (MRC5 [40])
46%: inhibition of growth at 10 µM (HCT-116 [41])
50 µM: MIC (Bacillus cereus [1]) | MIC (Bacillus cereus [3]) | MIC (Bacillus cereus [4])
25%: inhibition of growth at 10 µM (MRC5 [39])
0%: inhibition of growth at 1 µM (HCT-116 [42])
> 158 µM: MIC (Enterococcus avium) | MIC [5] | MIC [6] | MIC (Enterococcus durans) | MIC (Enterococcus faecalis [7]) | MIC (Enterococcus faecalis [8]) | MIC (Enterococcus faecalis [9]) | MIC (Enterococcus faecalis [10]) | MIC (Enterococcus faecalis [11]) | MIC (Enterococcus faecium [12]) | MIC (Enterococcus faecium [13]) | MIC (Enterococcus faecium [15]) | MIC (Enterococcus faecium [16]) | MIC (Enterococcus faecium [17]) | MIC (Enterococcus gallinarum [18]) | MIC (Enterococcus gallinarum [20]) | MIC (Enterococcus hirae) | MIC (Listeria monocytogenes [23])
25 µM: MIC (Bacillus cereus [2])
100 µM: MIC (Bacillus spizizenii) | MIC (Staphylococcus aureus [30]) | MIC (Staphylococcus aureus [32]) | MIC [35] | MIC (Streptococcus agalactiae)
158 µM: MIC (Corynebacterium striatum) | MIC (Enterococcus faecium [14]) | MIC (Enterococcus gallinarum [19]) | MIC (Listeria innocua) | MIC (Listeria monocytogenes [21]) | MIC (Listeria monocytogenes [22]) | MIC (Listeria monocytogenes [24]) | MIC (Staphylococcus aureus [25]) | MIC (Staphylococcus aureus [26]) | MIC (Staphylococcus aureus [27]) | MIC (Staphylococcus aureus [28]) | MIC (Staphylococcus aureus [29]) | MIC (Staphylococcus aureus [31]) | MIC [33] | MIC [34] | MIC [36] | MIC [37] | MIC [38] | MIC (Mammaliicoccus sciuri)
